Tested on: MS2 coat protein
Test: apparent Kd, MS2 coat protein; higher = weaker binding; RNA-MaP array; FMN 200 µM where present
Procedure, shortened: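 Stalled E. coli RNA polymerase produced the designs on Illumina sequencing-chip clusters. SNAP-549-labelled MS2 coat protein was added from 0.7 or 1.5 nM, doubling to 3 µM, without and then with constant ligand, in 100 mM Tris-HCl pH 7.5, 80 mM KCl, 4 mM MgCl2, BSA, DTT, yeast tRNA and Tween-20. The apparent Kd is the median of filtered per-cluster fits of green signal normalised to red-channel RNA signal and control-cluster median Fmax.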

[1] = designed as: OFF switch for flavin mononucleotide, no ligand
[2] = ligand present: flavin mononucleotide, designed as: OFF switch for flavin mononucleotide
[3] = designed as: ON switch for flavin mononucleotide, no ligand
[4] = ligand present: flavin mononucleotide, designed as: ON switch for flavin mononucleotide

Row | Sequence | apparent Kd [1] [nM] | apparent Kd [2] [nM] | apparent Kd [3] [nM] | apparent Kd [4] [nM]
1 | UGAUCUUUUGUUAGGAUAUGCUGUUGUUUUCAACAGCAGAAGGGACAUGAGGAUCACCCAUGUCUUGUCAUAAA | 12 | 16.4 |  | 
2 | UGAUGAGGUUAGAAGGUACAGAGUAGUGGACCAAACAUGAGGAUCACCCAUGUCAUGGGAGGGAGUAAGGAUAUAAAGUUGUAG | 63.7 | 51.2 |  | 
3 | UGCACUAGAUGAGGAUAUGCACAUGAGGAUCACCCAUGUGUGUGCUGCGGUGGUGAUCUGUAAAUGCAGAAGGCAUUCGGGCGG | 111 | 63.9 |  | 
4 | UGCAGACGAGGAUAUAGAUUUAAGUACAUGAGGAUCACCCAUGUGCAUAUGUAUUUAGAUUUAGAAGGCGUCUGCA | 482 | 469 |  | 
5 | UGCAGACGAGGAUAUGAUCAAUAAUACAUGAGGAUCACCCAUGUAAUACUGAUCCAUGGAUCAGAAGGCGUCUGCA | 16.7 | 22.9 |  | 
6 | UGCAGACGAGGAUAUGAUCAAUAAUACAUGAGGAUCACCCAUGUAAUACUGAUCCAUGGAUCAGAAGGCGUCUGCU | 16.2 | 24.6 |  | 
7 | UGCCACCGGGAGAAGGGCAUACGUGAGGUCCUACAUAGUCACAUGAGGAUCACCCAUGUAGAAAUGCAGGAUAUCUCGUAGCAG | 6.93 | 13.4 |  | 
8 | UGCCUGCAGUCAGGAUAUGAUAACUGGGUAUGGUCUUUGUAACGACAUGAGGAUCACCCAUGUUUUUAGAAGGGACGUGUCAGC | 363 | 127 |  | 
9 | UGCGGCGCGGGCCACCGCAGGGCCAGAAGGACAUGAGGAUCACCCAUGUGGCAGGACAGGGCGGUGUAGGAUAUGGCAGGCUGG | 16.7 | 20.8 |  | 
10 | UGCUUCAUGUAAGGAUAUGCAGCCGUUUCGGCUGCAGAAGGUACUAUAAUACAUGAGGAUCACCCAUGUCUCUCGCAUUGCGAG |  |  | 240 | 95.6
11 | UGGAACGUGUCAGGAUAUACAUGAGGAUCACCCAUGUAUAGGAAAUAGGCAGGGUCUCUUGCAUAGUAGAAGGGACGCGAUUGC | 6.58 | 7.75 |  | 
12 | UGGCCGAAGUUAGGAUAUUGGUUAGGGACGGACUAAGAAGGAGCACAUACAUGAGGAUCACCCAUGUUAGAAGGUUGUCCUCCA | 15.5 | 13.7 |  | 
13 | UGGCUACAUGAGGAUCACCCAUGUCAGGAUAUGCCGUUGGAUUGCCUUCGUCGUUCGGGUAGAAGGGACUGCGG | 22.1 | 21.5 |  | 
14 | UGGCUACAUGAGGAUCACCCAUGUCAGGAUAUGCCGUUGGAUUGCCUUCGUCGUUCGGGUAGAAGGGACUGCGU | 30.3 | 27.5 |  | 
15 | UGGCUGAGUCGAGGAUAUGAUCUUCAUAUAUAUACAUGAGGAUCACCCAUGUAUAAUUACAUGGAUCAGAAGGCGACUCAGCCA |  |  | 31.6 | 11.5
16 | UGGGCGAGCCCAGUACUCACACAUGAGGAUCACCCAUGUGACGAGGAUAUAGACAGCGAUGCGUGCUAGAAGGCGUCACGGUAG | 10.9 | 35.3 |  | 
17 | UGGUAACAUGAGGAUCACCCAUGUCAGGAUAUCAGUAAGAAUAGAUGAGAGUAGAAGAUGAGAAGGGACUAUAU | 29.4 | 24.4 |  | 
18 | UGGUACAUGGGAGGAUAUAGGUUGAUAACAUGAGGAUCACCCAUGUUAAAUAAGCCGAGAGGCUACUAGAAGGCCCAUGUACCU |  |  | 4.73 | 4.75
19 | UGGUACAUGGGAGGAUAUCAUGUGAUAACAUGAGGAUCACCCAUGUCGAUGGAGACAUCGGAGAUUGAGAAGGCCCAUGUACCU |  |  | 1190 | 96.5
20 | UGGUACGAGGGAGGAUAUGGGAAGAUACAUGAGGAUCACCCAUGUUUAAGAAUGCCGAGAGGCAACUAGAAGGCCCUAGUACCU |  |  | 583 | 21.9
21 | UGGUACUAGGGAGGAUAUGGGAAGAUACAUGAGGAUCACCCAUGUUGAAGAAUGCCGAGAGGCAACUAGAAGGCCCUAGUACCU |  |  | 137 | 9.13
22 | UGGUACUAGGGAGGAUAUGGGAAGAUACAUGAGGAUCACCCAUGUUUAAGAAUGACGAGAGGCAACUAGAAGGCCCUAGUACCU |  |  | 328 | 25.9
23 | UGGUACUAGGGAGGAUAUGGGAAGAUACAUGAGGAUCACCCAUGUUUAAGAAUGCCGACAGGCAACUAGAAGGCCCUAGUACCU |  |  | 414 | 20.2
24 | UGGUACUAGGGAGGAUAUGGGAAGAUACAUGAGGAUCACCCAUGUUUAAGAAUGCCGAGAGGCAACGAGAAGGCCCUAGUACCU |  |  | 793 | 132
25 | UGGUACUAGGGAGGAUAUGGGAAGAUACAUGAGGAUCACCCAUGUUUAAGAAUGCCGAGAGGCAACUAGAAGGCCAUAGUACCU |  |  | 405 | 22
26 | UGGUACUAGGGAGGAUAUGGGAAGAUACAUGAGGAUCACCCAUGUUUAAGAAUGCCGAGAGGCAACUAGAAGGCCCUACUACCU |  |  | 294 | 20.6
27 | UGGUACUAGGGAGGAUAUGGGAAGAUACAUGAGGAUCACCCAUGUUUAAGAAUGCCGAGAGGCAACUAGAAGGCCCUAGUGCCU |  |  | 432 | 19.2

Row | Sequence | apparent Kd [1] [nM] | apparent Kd [2] [nM] | apparent Kd [3] [nM] | apparent Kd [4] [nM]
28 | UGGUACUAGGGAGGAUAUGGGAAGAUACAUGAGGAUCACCCAUGUUUAAGAAUGCCGGGAGGCAACUAGAAGGCCCUAGUACCU |  |  | 478 | 21.2
29 | UGGUCAUGAUCAGGAUAUUAACAUGGGCUACAUUAAGAAGGGAUAGUGAGAUACGAACUGAACGACAUGAGGAUCACCCAUGUU |  |  | 40.4 | 30.4
30 | UGGUGAAAUGUAGGAUAUGGAAAUAAAUUUUAACCAGAAGGACAUGAGGAUCACCCAUGUGAUAGAGAAUUAAUAAUAGCUCCU | 26.9 | 31.3 |  | 
31 | UGGUGUGAAGGAUAUACAUGAGGAUCACCCAUGUAUGUGGUGUGUGUUGAGGUGGAGGGUAGAAGGUCAGGUGG | 38.2 | 39.5 |  | 
32 | UGGUUCAUGGGAGGAUAUCCUCAAGAACAUGAGGAUCACCCAUGUAAUUAUAAGCCGAAAGGCAUGGAGAAGGCCCAUGAACCU |  |  | 67.5 | 16.9
33 | UGUACCGUUGGAACGCGUCGAGUACAUGAGGAUCACCCAUGUCAGGAUAUGUGGCGGAAGGUAGCACAGAAGGGACAUAGAAAA | 30.1 | 86.7 |  | 
34 | UGUAUACAUGAGGAUCACCCAUGUAAGGAUAUGCUUUAUUAUUAUUAUUAUUAUUAUUGCAGAAGGUACAUUAU | 35.8 | 35.9 |  | 
35 | UGUAUACAUGAGGAUCACCCAUGUCAACGUAGUCGAGGAUAUGGGCAGCCGUGAGGCGUACUAGAAGGCGAAGAGG |  |  | 337 | 110
36 | UGUAUAUAGGCAGGAUAUACAUGAAUAUAUAUGAUGUAGUAUGAUGUAACAUGAGGAUCACCCAUGUAGAAGGGCCAGUGUAUA | 73.8 | 144 |  | 
37 | UGUAUGGACAGAGGAUAUACAGAUAGGAUCUACUAUCAAACAGUCCUUACAUGAGGAUCACCCAUGUAGAAGGCUGUCCAUACU | 19.4 | 85.8 |  | 
38 | UGUAUGGACAGAGGAUAUACGGAUAGGAUCUACUAUCCUCCUUAAAUAACAUGAGGAUCACCCAUGUAGAAGGCUGUCCAUACU | 18.6 | 43.5 |  | 
39 | UGUAUGUAGGCAGGAUAUACAUGAAUAUAUAUGAUGUAGUAUGAUGUAACAUGAGGAUCACCCAUGUAGAAGGGCCAGUGUAUA | 102 | 164 |  | 
40 | UGUCCAUAGCAGAAGGACAUGAGGAUCACCCAUGUAAUCAUACAAAUACAUGUAGGAUAUGCUAUGGACUAAGAGCGAAAGCUC | 8.28 | 19.1 |  | 
41 | UGUCGGAGCACAGGAUAUUACAUGAGGAUCACCCAUGUAUGAACCAAUAGCUGGAAACAGCAAUGUAAGAAGGCUGCUCCGACA | 5.6 | 5.71 |  | 
42 | UGUCGGAGCAGAGGAUAUAUACAUGAGGAUCACCCAUGUAAAUGGAAUAGCUGGAAACAGCAAGUAUAGAAGGCUGCUCCGACA | 37.4 | 112 |  | 
43 | UGUCGGAGCAGAGGAUAUUACAUGAGGAUCACCCAUGUAUAAAAUGGAAGCUGGAAACAGCAAUGUAAGAAGGCUGCUCCGACA | 61.2 | 288 |  | 
44 | UGUCGGAGCAGAGGAUAUUACAUGAGGAUCACCCAUGUAUGAACCAAGAGCUGGAAACAGCAAUGUAAGAAGGCUGCUCCGACA | 10.9 | 121 |  | 
45 | UGUCGGAGCAGAGGAUAUUACAUGAGGAUCACCCAUGUAUGAACCAAUAGCUGGAAACAGCAAUGUAAGAAGGCUACUCCGACA | 5.41 | 31.4 |  | 
46 | UGUCGGAGCAGAGGAUAUUACAUGAGGAUCACCCAUGUAUGAACCAAUAGCUGGAAACAGCAAUGUAAGAAGGCUGCUUCGACA | 12.4 | 145 |  | 
47 | UGUCGGAGCAGAGGAUAUUACAUGAGGAUCACCCAUGUAUGAACCAAUAGCUGGAAACAGCAAUGUAAGAAGGCUGUUCCGACA | 11.9 | 134 |  | 
48 | UGUCGGAGCAGAGGAUAUUACAUGAGGAUCACCCAUGUAUGAACCAAUAGCUGGAAACAGUAAUGUAAGAAGGCUGCUCCGACA | 7.33 | 76.2 |  | 
49 | UGUCGGAGCAGAGGAUAUUACAUGAGGAUCACCCAUGUAUGGACCAAUAGCUGGAAACAGCAAUGUAAGAAGGCUGCUCCGACA | 18.3 | 215 |  | 
50 | UGUCGGAGCCGAGGAUAUUACAUGAGGAUCACCCAUGUAUGAACCAAUAGCUGGAAACAGCAAUGUAAGAAGGCUGCUCCGACA | 5.08 | 15.7 |  | 
51 | UGUCGGAGCGGAGGAUAUUACAUGAGGAUCACCCAUGUAUGAACCAAUAGCUGGAAACAGCAAUGUAAGAAGGCUGCUCCGACA | 9.67 | 131 |  | 
52 | UGUCGGUAGUAGAAGGGUAAGACAUGAGGAUCACCCAUGUGAUUUGGGUAUACAGGAUAUGCUUAUAUAUAAGAUUAAAUUAUU | 674 | 470 |  | 
53 | UGUCGUGUUCGAGGAUAUGAAACUAGGCCGGGCACUGUACACCCGCCUGUCUCAGAAGGCGGACAUGAGGAUCACCCAUGUAAA | 294 | 22.1 |  | 
54 | UGUCUUUGCACAGGAUAUCAUACAUGAGGAUCACCCAUGUCUAUAAAACAAUGAGAAGGGUGCGUGAUGUGGGCUGCUAUAGCG |  |  | 24.7 | 8.3

— the EternaBench riboswitch data
